Hits are enriched below; roughly 1.8% of the tested compounds scored in any of these assays.
STEP block: blocks human striatal-enriched tyrosine phosphatase; P54829; recombinant STEP, OMFP fluorogenic substrate, fluorescence; inhibition, % at 20 µM; 0.25% of 360,000 active; AID 588621;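 active = inhibition at 20 µM, scaled per plate between control wells, above about 37%, limit read from the data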;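 note: 0% = DMSO with enzyme and substrate and 100% = substrate only without enzyme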
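Test system: STEP tyrosine phosphatase / Reagent: OMFP at 25 µM / Doses: 20 µM, 1% DMSO / Read-out: percent inhibition scaled to no-enzyme and uninhibited-enzyme controls, plate-pattern corrected / Detection: FITC-channel fluorescence of OMFP product / Medium: Bis-Tris buffer pH 6.0, 2.5 mM DTT, 0.005% Tween 20 / Schedule: 20 min at room temperature, dark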
Scp-1 inhibitor: Scp-1 (human) phosphatase inhibition. Recombinant Scp1, phosphopeptide, malachite green phosphate absorbance. 0.88% of 340,000 active. inhibition, % at 20 µM. AID 493091. Q9GZU7;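 active = inhibition above about 50% at 20 µM, limit read from the data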;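 note: plate controls were DMSO wells with enzyme for no effect and wells lacking enzyme for full effect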
Target sequence (Q9GZU7 76-261 limits assumed): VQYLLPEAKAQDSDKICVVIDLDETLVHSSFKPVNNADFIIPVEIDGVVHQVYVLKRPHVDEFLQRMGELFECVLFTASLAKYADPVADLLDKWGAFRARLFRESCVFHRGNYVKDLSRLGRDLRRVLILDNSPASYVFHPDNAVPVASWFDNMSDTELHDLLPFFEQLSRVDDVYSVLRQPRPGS
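System: SCP-1 catalytic domain; Reagent: Phospho 17-mer peptide substrate; Doses: one concentration, 20 µM, with 1.0% DMSO; Incubation: 45 min room-temperature reaction, 5 min colour, 30 min stabiliser; Signal: Phosphate-binding colour reagent, absorbance read at 630 nm.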
DNMT1 inh: blocks human DNA methyltransferase DNMT1. 0.83% of 360,000 active. inhibition (reported as % activation of signal), % at 10 µM. P26358. AID 588458. DNMT1 molecular beacon, Hinp1I cleavage, fluorescence; in the data active = inhibition above about 50%
LMPTP inh: LMPTP (human) inhibition. inhibition, % at 20 µM. 0.22% of 360,000 active. recombinant LMPTP-A, OMFP fluorogenic substrate, fluorescence intensity. P24666;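 active = compounds that cut the enzyme signal by at least half of the control window in the single-dose screen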;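 note: plate controls were DMSO wells with enzyme plus substrate for no effect and substrate without enzyme for full effect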
Target sequence (P24666 whole entry, looked up): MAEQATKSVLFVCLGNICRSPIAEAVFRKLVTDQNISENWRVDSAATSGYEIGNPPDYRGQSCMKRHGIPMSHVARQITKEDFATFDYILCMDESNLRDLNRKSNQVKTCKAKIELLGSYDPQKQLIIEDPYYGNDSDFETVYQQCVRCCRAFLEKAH
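Material: LMPTP-A; amount: 0.625 nM enzyme; doses: single 20 µM dose; times: reaction 50 min, room temperature, dark; technique: fluorescence intensity of OMFP turnover product; benchmarks: no-enzyme and uninhibited controls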
HKDC1 inh: inhibitors of human hexokinase HKDC1; Q2TB90; recombinant HKDC1, G6PDH/diaphorase resazurin coupled fluorescence; inhibition, % at 20 µM; 0.16% of 340,000 active;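 active = inhibition above about 35% when tested at 20 µM, limit read from the data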;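 note: plate controls were DMSO wells with enzyme for no effect and DMSO wells lacking enzyme for full effect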
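Test system: HK5 enzyme. Quantity: 5 µg/mL HK5 final. Reagent: glucose and ATP substrates. Schedule: 90 min reaction incubation at room temperature, dark. Technique: resazurin-to-resorufin fluorescence via G6PDH and diaphorase coupling, 525/613 nm. Control set: DMSO wells with and without enzyme mix.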
SUMO1 PPI mod: alters human SUMO1 binding to SIM partners | 0.33% of 360,000 active | SUMO1 binding to a labelled peptide, TR-FRET, 1 h | AID 602429 | inhibition, % at 20 µM | P63165; in the data active = inhibition above about 37%
Target sequence (P63165 whole entry, looked up): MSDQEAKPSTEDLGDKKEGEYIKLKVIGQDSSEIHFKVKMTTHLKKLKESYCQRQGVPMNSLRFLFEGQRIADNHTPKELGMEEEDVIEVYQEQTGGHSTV
HKDC1 act conf2: confirmation of human HKDC1 activators; AID 504708; inhibition, % at 20 µM; 14% of 740 active; shares compounds with HKDC1 inh; recombinant HKDC1, G6PDH/diaphorase resazurin fluorescence; active compounds read low;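 active = inhibition at or below a set negative limit, negative inhibition meaning the enzyme was activated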
* = called active by the depositor; x = no result shown.

SMILES	STEP block	Scp-1 inhibitor	DNMT1 inh	LMPTP inh	HKDC1 inh	SUMO1 PPI mod	HKDC1 act conf2
Cc1ccc(C(=O)/C=C/c2cc(Br)cc(Br)c2O)o1	1	-1	-4	-1	36*	16	9
CCC(C)C(N)C1=NC(C(=O)N[C@@H](CC(C)C)C(=O)N[C@H](CCC(=O)[O-])C(=O)N[C@H](C(=O)N[C@H]2CCCCNC(=O)[C@H](CC(N)=O)NC(=O)[C@@H](CC(=O)[O-])NC(=O)[C@H](Cc3cnc[nH]3)NC(=O)[C@@H](Cc3ccccc3)NC(=O)[C@H]([C@@H](C)CC)NC(=O)[C@@H](CCCN)NC2=O)[C@@H](C)CC)CS1.[Zn+2] (stereo partly drawn)	-15	41	-10	0	92*	27	75
CCOC(=O)c1c(C)[nH]c(C2=NNC(=Nc3ccc(OCC)cc3)SC2)c1C	0	1	-33	0	-137	-7	-122*
Nc1nc(SCC(=O)N2N=C3/C(=C/c4ccco4)CCCC3C2c2ccco2)n[nH]1 (stereo not drawn)	0	0	17	1	1	-1	x
CC1Cc2cc(/C=C3/SC(=S)NC3=O)ccc2O1 (stereo not drawn)	1	8	-2	2	5	-10	x
C[C@@H](NC(=O)[C@@H]1CCCN1C(=O)OC(C)(C)C)c1ccccc1	x	x	x	-2	x	0	x
CN(C(=O)c1cccc(NC(=O)Cc2ccc(NC(=O)C3CCCN(C(=O)C4CC4)C3)cc2)c1)C1CCCC1 (stereo not drawn)	3	4	4	0	-5	5	x
COc1ncnc2c1oc1nc(C(C)C)c3c(c12)CC(C)(C)OC3	0	-2	1	-1	53*	2	43
O=C(Nc1ccc(F)cc1F)c1ccc(S(=O)(=O)NCc2ccco2)cc1	-1	-10	7	-1	-3	-1	x
CCOC(=O)[C@@H]1[C@H]2COc3ccccc3[C@@H]2N2C(=O)N(c3ccccc3)C(=O)[C@]12C	-1	-6	4	-1	-7	-2	x
CCc1ccc(S(=O)(=O)/N=C2\C=C(Nc3ccc(O)cc3)C(=O)c3ccccc32)cc1	5	-15	15	14	32	20	6
COC(=O)c1c(NC(=O)C(C)C)sc(C(=O)N2CCOCC2)c1C	0	1	0	0	-3	4	x
C=CCN(CC=C)Cc1c(O)ccc2c1oc(=O)c1ccccc12	2	56*	55*	5	34	16	23
O=C(c1ccc(CSc2nc3ccncc3[nH]2)cc1)N1CCCCCC1	0	-12	4	17	-4	-3	x
CC(=NNc1nc2ccccc2o1)c1cc2ccccc2cn1	3	2	1	2	-48	-30	-77*
O=C(Nc1ccnn1C1CCN(C(=O)c2cccc(Cl)c2)CC1)C1CC1	1	0	2	-1	4	-2	x
CCc1ccc(S(=O)(=O)/N=C2\C=C(Nc3cccc(C(=O)O)c3)C(=O)c3ccccc32)cc1	4	12	64*	7	53*	36	65
C[C@H]1CCCCO[C@H](CN(C)C(=O)C2CCCCC2)[C@@H](C)CN([C@@H](C)CO)C(=O)c2cc(NC(=O)NC3CCCCC3)ccc2O1	0	x	-7	-2	x	5	x
C[C@H](CO)N1C[C@H](C)[C@@H](CN(C)C(=O)Nc2ccccc2)Oc2ccc(NC(=O)CCN3CCOCC3)cc2C1=O	-3	21	-1	-2	-4	3	x
Cc1cc(O)c(-c2cc(O)c(C)cc2O)cc1O	4	3	-3	2	45*	0	24
COCc1ccc(C(=O)N2CCCC(N3CCN(c4cccc(Cl)c4)CC3)C2)s1 (stereo not drawn)	0	x	6	-1	x	-3	x
c1ccc(-c2nnc(-c3ccco3)o2)cc1	-1	-2	10	-1	-2	-1	x
COc1ccc(NC(=O)CN2C(=O)NC(C)(C3CC3)C2=O)cc1S(=O)(=O)N1CCOCC1 (stereo not drawn)	-2	-8	-10	0	-1	9	x
CCN(CC)c1ccc(C(=C2C=CC(=[N+](CC)CC)C=C2)c2ccc(N(CC)CC)cc2)cc1	25	-2	14	81*	54*	-58	12
N#CCNC(=O)C1CC(=O)N(CCc2ccc(F)cc2)C1 (stereo not drawn)	-2	-4	0	-4	1	-3	x
Cc1cc2cc(CCNC(=O)c3ccc(S(=O)(=O)N4CCCC4)cc3)c(=O)[nH]c2cc1C	2	-5	-6	1	41*	5	53

Screening results deposited in PubChem by Sanford-Burnham Center for Chemical Genomics.
